From ChEMBL document CHEMBL3822400, “New structure-activity relationships of N-acetamide substituted pyrazolopyrimidines as pharmacological ligands of TSPO” (Bioorg Med Chem Lett, 2016)

Legend:
[1] = Fraction unbound in human plasma after 4.5 hrs by rapid equilibrium dialysis method; assay type: ADME, cell-free
Outline: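 Equilibrium dialysis of plasma against buffer. After dialysis, the buffer and plasma fractions were extracted and analysed by standard LC-MS to quantify the compound.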

Translocator protein = Translocator protein (Rattus norvegicus, UniProt P16257); assay: Displacement of [3H]-PK11195 from TSPO in rat C6 cell lysate after 2 hrs by liquid scintillation counting; assay type: cell-free
[2] = Lipophilicity, log P of the compound at pH 7.5 by HPLC method; assay type: physicochemical; settings: buffer

Translocator protein, sequence (P16257 whole entry, looked up): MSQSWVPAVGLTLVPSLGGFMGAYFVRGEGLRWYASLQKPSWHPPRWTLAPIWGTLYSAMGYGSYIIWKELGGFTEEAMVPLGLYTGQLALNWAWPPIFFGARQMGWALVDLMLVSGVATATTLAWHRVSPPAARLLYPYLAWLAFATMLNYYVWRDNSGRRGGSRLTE

SMILES	Fu [1] [%]	Ki (Translocator protein) [nM]	logP [2]
CCc1cc(CC)n2nc(-c3ccc(OC)cc3)c(CC(=O)N(CC)CC)c2n1	1.1		
CCc1cc(CC)n2nc(-c3ccc(OC)cc3)c(CC(=O)N(CC)c3ccccc3)c2n1	0.6	0.28	3.27
CCc1cc(CC)n2nc(-c3ccc(OC)cc3)c(CC(=O)N(C(C)CC)C(C)CC)c2n1 (stereo not drawn)		14.4	3.75
CCc1cc(CC)n2nc(-c3ccc(OC)cc3)c(CC(=O)N(C)C)c2n1		37.6	2.47
CCc1cc(CC)n2nc(-c3ccc(OC)cc3)c(CC(=O)N(CC)C(C)(C)C)c2n1		59.1	3.32
CCCN(CCC)C(=O)Cc1c(-c2ccc(OC)cc2)nn2c(CC)cc(CC)nc12	0.7	5.57	3.35
CCc1cc(CC)n2nc(-c3ccc(OC)cc3)c(CC(=O)N3CCCCC3)c2n1		49.2	2.96
CCc1cc(CC)n2nc(-c3ccc(OC)cc3)c(CC(=O)N(C(C)C)C(C)C)c2n1		20	3.26
CCc1cc(CC)n2nc(-c3ccc(OC)cc3)c(CC(=O)N(CC(C)C)CC(C)C)c2n1		13.2	3.77
CCCCCN(CCCCC)C(=O)Cc1c(-c2ccc(OC)cc2)nn2c(CC)cc(CC)nc12		2.17	4.29
CCCCN(CCCC)C(=O)Cc1c(-c2ccc(OC)cc2)nn2c(CC)cc(CC)nc12	0.3	7.34	3.81
CCCCCCN(CCCCCC)C(=O)Cc1c(-c2ccc(OC)cc2)nn2c(CC)cc(CC)nc12		18.6	4.78
CCc1cc(CC)n2nc(-c3ccc(OC)cc3)c(CC(=O)N3CCC3)c2n1		87.8	2.58
CCc1cc(CC)n2nc(-c3ccc(OC)cc3)c(CC(=O)N(C)C(C)(C)C)c2n1	1.3	94.8	3.13
CCc1cc(CC)n2nc(-c3ccc(OC)cc3)c(CC(=O)N(C)c3ccccc3)c2n1	1.1	6.44	3.11
CCc1cc(CC)n2nc(-c3ccc(OC)cc3)c(CC(=O)N3CCCC3)c2n1		127	2.72
CCc1cc(CC)n2nc(-c3ccc(OC)cc3)c(CC(=O)N(Cc3ccccc3)Cc3ccccc3)c2n1		397	3.73
